Source: ChEMBL document CHEMBL3994600, “Anthenosides L-U, Steroidal Glycosides with Unusual Structural Features from the Starfish Anthenea aspera” (J Nat Prod, 2016)

How the values were obtained:
[1] = system: Erythrocyte; assay: Hemolytic activity against CD-1 mouse erythrocytes after 1 hr by spectroscopic method; assay type: ADME, cell-based
Summary of the method: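 CD-1 mouse blood erythrocytes washed three times in PBS pH 7.4 (450g, 5 min), resuspended to OD700 1.5, kept on ice. Suspension mixed 9:1 with test solution at various concentrations, 37 °C for 1 h. Cells pelleted; supernatant hemoglobin read at 570 nm. Expressed as % hemolysis versus control; EC50 reported.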

[2] = system: RAW264.7; assay: Cytotoxicity against mouse RAW264.7 cells assessed as reduction in cell viability by MTT assay; assay type: cell-based
Summary of the method: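 Macrophages (ATCC) grown in DMEM with 10% FBS at 37 °C, humidified 5% CO2. Viability by standard MTT method; at least triplicate, mean ± SD.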

[3] = system: RAW264.7; assay: Induction of ROS generation in mouse RAW264.7 cells at 10 uM after 24 hrs by 2,7-dichlorodihydrofluorescein diacetate staining based fluorescence assay; assay type: cell-based; details: raw264.7, 24 h
[4] = system: Ehrlich; assay: Cytotoxicity against mouse Ehrlich carcinoma cells assessed as reduction in cell viability by MTT assay; assay type: cell-based
Summary of the method: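 Ehrlich ascites carcinoma (tetraploid strain) grown in the peritoneal cavity of 18–20 g CD-1 mice. Cells harvested 7−10 days after inoculation, washed twice in PBS pH 7.4 (450g, 5 min), resuspended in serum-free RPMI-1640 at about (1−2) × 10^6 cells/mL. Standard MTT viability read-out; at least triplicate, mean ± SD.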

[5] = system: Splenocyte; assay: Cytotoxicity against Balb/c mouse splenocytes assessed as reduction in cell viability by MTT assay; assay type: cell-based
Summary of the method: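 BALB/C spleen homogenized in PBS pH 7.4, filtered through nylon voile, washed three times by centrifugation (450g, 5 min), resuspended in PBS at (2−5) × 10^6 cells/mL. Viability measured by standard MTT method; at least triplicate, mean ± SD.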

[6] = system: RAW264.7; assay: Immunomodulatory activity in mouse RAW264.7 cells assessed as inhibition of LPS-induced ROS level at 10 uM after 24 hrs by 2,7-dichlorodihydrofluorescein diacetate staining based fluorescence assay relative to control; assay type: functional; details: RAW264.7, 24 h
Summary of the method: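 Macrophages allowed to adhere 2 h at 37 °C, 5% CO2, then exposed to compounds at 10 μM for 24 h. In each experiment compounds were co-incubated with E. coli 055:B5 LPS (1.0 μg/mL). H2DCF-DA added (final 10 μM), 10 min at 37 °C. Fluorescence read at 485/518 nm; at least triplicate, mean ± SD, Student's t test (p < 0.05).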

SMILES	Activity [1]	Activity [2]	Activity [3]	Activity [4]	Activity [5]	inhibition at 10 µM [6] [%]
CO[C@@H]1[C@@H](O)[C@H](O[C@@H]2CC3=C4[C@@H](O)[C@@H](O)[C@H]5C[C@H](O)CC[C@]5(C)[C@H]4CC[C@]3(C)[C@H]2[C@H](C)/C=C/[C@@H](C)C(C)C)O[C@H]1[C@H](O)CO	Non-Toxic	Non-Toxic	Non-Toxic	Non-Toxic	Non-Toxic	
C=C(CC[C@@H](C)[C@H]1[C@H](O[C@@H]2O[C@@H]([C@H](O)COC)[C@H](O)[C@H]2O)CC2=C3[C@@H](O[C@@H]4O[C@@H]([C@H](O)CO)[C@H](OC)[C@H]4O)[C@@H](O)[C@H]4C[C@H](O)CC[C@]4(C)[C@H]3CC[C@@]21C)C(C)C	Non-Toxic	Non-Toxic	Non-Toxic	Non-Toxic	Non-Toxic	
CO[C@@H]1[C@@H](O)[C@H](O[C@@H]2CC3=C4[C@@H](O)[C@@H](O)[C@H]5C[C@H](O)CC[C@]5(C)[C@H]4CC[C@]3(C)[C@H]2[C@H](C)/C=C/[C@@H](C)C(C)C)O[C@H](CO)[C@H]1O	Non-Toxic	Non-Toxic	Non-Toxic	Non-Toxic	Non-Toxic	24
COC[C@@H](O)[C@@H]1O[C@@H](O[C@@H]2C3=C4C[C@@H](O[C@@H]5O[C@H](CO)[C@@H](O)[C@H](OC)[C@H]5O)[C@H]([C@H](C)CCCC(C)C)[C@@]4(C)CC[C@@H]3[C@@]3(C)CC[C@@H](O)C[C@@H]3[C@@H]2O)[C@H](O)[C@H]1O	Non-Toxic	Non-Toxic	Non-Toxic	Non-Toxic	Non-Toxic	
CO[C@@H]1[C@@H](O)[C@H](O[C@@H]2CC3=C4[C@@H](O)[C@@H](O)[C@H]5C[C@H](O)CC[C@]5(C)[C@H]4CC[C@]3(C)[C@H]2[C@H](C)/C=C/C(C)C)O[C@H](CO)[C@H]1O	Non-Toxic	Non-Toxic	Non-Toxic	Non-Toxic	Non-Toxic	
COC[C@@H](O)[C@@H]1O[C@@H](O[C@@H]2C3=C4C[C@@H](O[C@@H]5O[C@H](CO)[C@@H](O)[C@H](OC)[C@H]5O)[C@H]([C@H](C)/C=C/CC(C)C)[C@@]4(C)CC[C@@H]3[C@@]3(C)CC[C@@H](O)C[C@@H]3[C@@H]2O)[C@H](O)[C@H]1O	Non-Toxic	Non-Toxic	Non-Toxic	Non-Toxic	Non-Toxic	
COC[C@@H](O)[C@@H]1O[C@@H](O[C@@H]2CC3=C4[C@@H](O)[C@@H](O)[C@H]5C[C@H](O)CC[C@]5(C)[C@H]4CC[C@]3(C)[C@H]2[C@H](C)/C=C/[C@@H](C)C(C)C)[C@H](O)[C@H]1O	Non-Toxic	Non-Toxic	Non-Toxic	Non-Toxic	Non-Toxic	
COC[C@@H](O)[C@@H]1O[C@@H](O[C@@H]2C3=C4C[C@@H](O[C@@H]5O[C@@H]([C@H](O)COC)[C@H](O)[C@H]5O)[C@H]([C@H](C)/C=C/[C@@H](C)C(C)C)[C@@]4(C)CC[C@@H]3[C@@]3(C)CC[C@@H](O)C[C@@H]3[C@@H]2O)[C@H](O)[C@H]1O	Non-Toxic	Non-Toxic	Non-Toxic	Non-Toxic	Non-Toxic	
